Legend:
[1] = tested on: Mycobacterium tuberculosis; assay: Inhibition of Mycobacterium tuberculosis T6PP using T6P as substrate assessed as fraction of enzyme unbound with compound by measuring ratio of initial velocities of T6P substrate hydrolysis in presence and absence of compound at 1 mM after 5 mins by BioMol green dye based HTS assay
In short: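 Mt-T6PP (5–25 nM, freshly purified) in 25 mM Hepes pH 7.5, 50 mM NaCl, 5 mM MgCl₂, 5% glycerol at 25 °C. T6P at Km. Initial velocity was measured with and without 1 mM inhibitor; released phosphate read as absorbance at 625 nm after 30 min incubation. VI/V is the unbound-enzyme fraction.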

[2] = Inhibition of Mycobacterium tuberculosis T6PP using T6P as substrate by Lineweaver-Burk plot analysis
In short: (§1)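 Continuous phosphate-release assay (EnzChek, MESG/purine nucleoside phosphorylase) at 25 °C. Initial velocities of T6P hydrolysis by T6PP were taken at varied T6P with inhibitor at 0, Ki and 2×Ki. Km and Vmax come from double-reciprocal plots.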

[3] = tested on: Mycobacterium tuberculosis; assay: Inhibition of Mycobacterium tuberculosis T6PP assessed as Vmax for substrate using T6P as substrate by Lineweaver-Burk plot analysis; in short: as §1
[4] = tested on: Mycobacterium tuberculosis; assay: Inhibition of Mycobacterium tuberculosis T6PP assessed as Km for substrate using T6P as substrate at 1 mM by Lineweaver-Burk plot analysis; in short: as §1

## O=S(=O)(O)OC[C@H]1O[C@H](OCc2ccccc2)[C@H](O)[C@@H](O)[C@@H]1O
[1]
  Ratio: 0.83

## OC[C@H]1O[C@@H](Oc2ccccc2)[C@H](O)[C@@H](O)[C@@H]1O
[1]
  Ratio: 0.81

## CO[C@H]1O[C@H](COS(=O)(=O)O)[C@@H](OCc2ccccc2)[C@H](O)[C@H]1O
[1]
  Ratio: 1.11

## O=Cc1ccccc1O[C@@H]1O[C@H](COS(=O)(=O)O)[C@@H](O)[C@H](O)[C@H]1O
[1]
  Ratio: 1.17

## O=S(=O)(O)OC[C@H]1O[C@@H](Oc2cccc3ccccc23)[C@H](O)[C@@H](O)[C@@H]1O
[1]
  Ratio: 0.85

## OC[C@H]1O[C@H](O[C@H]2O[C@H](CO)[C@@H](O)[C@H](O)[C@H]2O)[C@H](O)[C@@H](O)[C@@H]1O [TREHALOSE]
[1]
  Ratio: 0.83

## O=S(=O)(O)OC[C@H]1O[C@H](Oc2ccccc2)[C@H](O)[C@@H](O)[C@@H]1O
[1]
  Ratio: 1.17

## OC[C@H]1O[C@@H](Nc2ccccc2)[C@H](O)[C@@H](O)[C@@H]1O
[1]
  Ratio: 0.88

## OC[C@H]1O[C@H](Oc2ccccc2)[C@H](O)[C@@H](O)[C@@H]1O
[1]
  Ratio: 0.88

## CCCCCCc1ccc(O[C@H]2O[C@H](COS(=O)(=O)O)[C@@H](O)[C@H](O)[C@H]2O)cc1
[2]
  Ki: > 400 µM

## O=S(=O)(O)OC[C@H]1O[C@@H](Oc2ccccc2)[C@H](O)[C@@H](O)[C@@H]1O
[1]
  Ratio: 0.94

## O=S(=O)(O)OC[C@H]1O[C@H](O)[C@H](O)[C@@H](O)[C@@H]1O
[1]
  Ratio: 0.97

## CCCCCCCCO[C@@H]1O[C@H](COS(=O)(=O)O)[C@@H](O)[C@H](O)[C@H]1O
[1]
  Ratio: 0.83

## O=[N+]([O-])c1ccc(O[C@@H]2O[C@H](COS(=O)(=O)O)[C@@H](O)[C@H](O)[C@H]2O)cc1
[1]
  Ratio: 1.27

## O=P(O)(O)OC[C@H]1O[C@@H](Oc2ccccc2)[C@H](O)[C@@H](O)[C@@H]1O
[1]
  Ratio: 0.94

## CO[C@H]1O[C@H](COS(=O)(=O)O)[C@@H](O)[C@H](O)[C@H]1OCc1ccccc1
[1]
  Ratio: 1.01

## CCCCCCCCc1ccc(O[C@@H]2O[C@H](COS(=O)(=O)O)[C@@H](O)[C@H](O)[C@H]2O)cc1
[2]
  Ki: > 300 µM
[1]
  Ratio: 0.42

## O=S(=O)(O)OC[C@H]1O[C@@H](Oc2ccc(CO)cc2)[C@H](O)[C@@H](O)[C@@H]1O
[1]
  Ratio: 0.85

## OC[C@H]1O[C@@H](n2cc(-c3ccccc3)nn2)[C@H](O)[C@@H](O)[C@@H]1O
[1]
  Ratio: 0.95

## O=S(=O)(O)OC[C@H]1O[C@H](O[C@H]2O[C@H](CO)[C@@H](O)[C@H](O)[C@H]2O)[C@H](O)[C@@H](O)[C@@H]1O
[2]
  Ki: 130 µM
[1]
  Ratio: 0.43

## O=S(=O)(O)OC[C@H]1O[C@@H](Oc2ccc(F)c(F)c2)[C@H](O)[C@@H](O)[C@@H]1O
[1]
  Ratio: 0.8

## CO[C@H]1O[C@H](COS(=O)(=O)O)[C@@H](O)[C@H](O)[C@H]1O
[1]
  Ratio: 0.91

## CCCCCCCCc1ccc(O[C@H]2O[C@H](COS(=O)(=O)O)[C@@H](O)[C@H](O)[C@H]2O)cc1
[2]
  Ki: 100 µM

## O=S(=O)(O)OC[C@H]1O[C@@H](n2cc(-c3ccccc3)nn2)[C@H](O)[C@@H](O)[C@@H]1O
[1]
  Ratio: 0.98

## O=S(=O)(O)OCc1cccc(O[C@@H]2O[C@H](CO)[C@@H](O)[C@H](O)[C@H]2O)c1
[1]
  Ratio: 0.96

## CCCCCCc1ccc(O[C@@H]2O[C@H](COS(=O)(=O)O)[C@@H](O)[C@H](O)[C@H]2O)cc1
[2]
  Ki: > 400 µM

## O=Cc1cccc(O[C@@H]2O[C@H](COS(=O)(=O)O)[C@@H](O)[C@H](O)[C@H]2O)c1
[2]
  Ki: 1700 µM
[1]
  Ratio: 0.67
[3]
  Vmax: 0.247 µM/s
[4]
  Km: 712 µM

## OC[C@H]1O[C@@H](NC(=S)Nc2ccccc2)[C@H](O)[C@@H](O)[C@@H]1O
[1]
  Ratio: 1.04

## COc1cc(C=O)cc(OC)c1O[C@@H]1O[C@H](COS(=O)(=O)O)[C@@H](O)[C@H](O)[C@H]1O
[1]
  Ratio: 1.09

## CC(=O)Nc1ccc(O[C@@H]2O[C@H](COS(=O)(=O)O)[C@@H](O)[C@H](O)[C@H]2O)cc1
[1]
  Ratio: 0.94

## O=S(=O)(O)OC[C@H]1O[C@@H](Oc2cccc(CO)c2)[C@H](O)[C@@H](O)[C@@H]1O
[1]
  Ratio: 0.69

## O=Cc1ccc(O[C@@H]2O[C@H](COS(=O)(=O)O)[C@@H](O)[C@H](O)[C@H]2O)cc1
[1]
  Ratio: 0.87

## NS(=O)(=O)OCc1cccc(N[C@@H]2O[C@H](CO)[C@@H](O)[C@H](O)[C@H]2O)c1
[1]
  Ratio: 1.17

## O=S(=O)(O)OC[C@H]1O[C@@H](Oc2ccc(-c3ccccc3)cc2)[C@H](O)[C@@H](O)[C@@H]1O
[2]
  Ki: 1600 µM
[1]
  Ratio: 0.58
[3]
  Vmax: 0.0271 µM/s
[4]
  Km: 838 µM

## O=S(=O)(O)OC[C@H]1O[C@@H](Oc2ccccc2CO)[C@H](O)[C@@H](O)[C@@H]1O
[1]
  Ratio: 0.89

## Nc1ccc(O[C@@H]2O[C@H](COS(=O)(=O)O)[C@@H](O)[C@H](O)[C@H]2O)cc1
[1]
  Ratio: 1

## CO[C@H]1O[C@H](COS(=O)(=O)O)[C@@H](O)[C@H](OCc2ccccc2)[C@H]1O
[1]
  Ratio: 1.16
